Legend:
[1] = target: Pol β binary complex (Pol β/sngDNA) (Rattus norvegicus, UniProt P06766); assay type: binding; conditions: for ΔH of binding (ITC) / ΔS of binding (ITC): binding to Pol β binary complex, 23 °C
Outline: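 Binary complex formed with 20-mer single-nucleotide-gapped duplex DNA (DNA:protein ~1.5:1). Ligands were nonhydrolyzable α,β-imido dNTP analogues, titrated in matched buffer (50 mM HEPES, 100 mM NaCl, 5 mM MgCl₂, 2 mM DTT, pH 7.4) at 1000 rpm with 250 s between injections. Matching analogue: 0.2 mM into 0.013 mM complex. Mismatching analogue: 6 mM into 0.106 mM complex.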

[2] = target: binary Pol β complex (Pol β/sngDNA) (Homo sapiens, UniProt P06746); assay: NMR lineshape analysis; assay type: binding, rat
Outline: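 It was titrated with Mg²⁺-containing nonhydrolyzable matching (0–2:1) or mismatching (0.15–4.6:1) dNTP analogue, followed by ¹H–¹⁵N TROSY/HSQC. Resonances resolved in both dimensions throughout were fitted to a two-state model for koff and KD.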

fold weaker binding than the matching nucleotide ([1]; based upon ITC data)	ΔH of binding (ITC) [1]	ΔS of binding (ITC) [1]	fold greater koff than that measured for the matching nucleotide ([2]; NMR line shape data)	kex of nucleotide binding/dissociation within the binding cavity ([2]; in the presence of 3.0 mM dApNHpp, estimated)	koff (NMR lineshape analysis) ([2]; two-state model, global fit of nine residues, 23 °C)	Compound
approximately 300 fold	8.84 ± 2.2 kcal/mol	195 ± 32 J/mol−K	approximately 50 fold	~7000 s⁻¹	–	Nc1ncnc2c1ncn2[C@H]1C[C@H](O)[C@@H](COP(=O)(O)NP(=O)(O)OP(=O)(O)O)O1 [dApNHpp, 2′-deoxyadenosine-5′[(α,β)-imido]triphosphate]
–	22.2 ± 0.24 kcal/mol	432 ± 5 J/mol−K	–	–	5.1 s⁻¹	Nc1ccn([C@H]2C[C@H](O)[C@@H](COP(=O)(O)NP(=O)(O)OP(=O)(O)O)O2)c(=O)n1 [dCpNHpp, 2′-Deoxycytidine-5′-[(α,β)-imido]triphosphate]

Reference: paper PMC8259413 (Biochemistry, 2015)
